# Data from ChEMBL document CHEMBL4270537, “Design and biological evaluation of novel triaryl pyrazoline derivatives with dioxane moiety for selective BRAFV600E inhibition” (Eur J Med Chem, 2018).
# Activity calls are given as the source filed them. No cut-off for these calls is given here.
# Columns and labels:
# [1] = target: Serine/threonine-protein kinase B-raf (Mus musculus, UniProt P28028, V600E); experiment: Inhibition of mouse full length GST-tagged BRAF V600E mutant using recombinant human full length N-terminal His-tagged MEK1 as substrate preincubated for 1 hr followed by substrate addition measured after 25 mins
# [2] = target: Serine/threonine-protein kinase B-raf (Homo sapiens, UniProt P15056); experiment: Inhibition of recombinant human full length GST-tagged wild type BRAF expressed in baculovirus expression system using recombinant human full length N-terminal His-tagged MEK1 as substrate preincubated for 1 hr followed by substrate addition measured after 25 mins
# [3] = tested on: A-375; experiment: Antiproliferative activity against human A375 cells after 48 hrs by MTT assay; format: functional; settings: A-375, 48 h
# In short: (§1)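 MTT reduction assay. Cell lines grown to log phase in DMEM with 10% FBS (A375 in DMEM with sodium pyruvate added), seeded at 10⁴ cells/well in 96-well plates. Three replicate wells per concentration, each assay run three times, GI50 averaged.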
# [4] = tested on: WM 266-4; experiment: Antiproliferative activity against human WM266.4 cells after 48 hrs by MTT assay; format: functional; settings: WM 266-4, 48 h; in short: as §1
# [5] = Antiproliferative activity against human WM1361 cells after 48 hrs by MTT assay; format: functional; settings: WM1361, 48 h; in short: as §1
# [6] = tested on: HT-29; experiment: Antiproliferative activity against human HT-29 cells after 48 hrs by MTT assay; format: functional; settings: HT-29, 48 h; in short: as §1
# [7] = tested on: HCT-116; experiment: Antiproliferative activity against human HCT116 cells after 48 hrs by MTT assay; format: functional; settings: HCT-116, 48 h; in short: as §1
# [8] = target: RAF proto-oncogene serine/threonine-protein kinase (Homo sapiens, UniProt P04049, Y340D/Y341D); experiment: Inhibition of recombinant human GST-tagged c-RAF (306 to 648 residues) Y340D/Y341D mutant expressed in baculovirus expression system using recombinant human full length N-terminal His-tagged MEK1 as substrate preincubated for 1 hr followed by substrate addition measured after 25 mins
# [9] = Cytotoxicity against HEK293T cells assessed as decrease in cell viability after 48 hrs by MTT assay; format: cell-based, HEK-293T; settings: human; in short: as §1
# [10] = Cytotoxicity against human LO2 cells assessed as decrease in cell viability after 48 hrs by MTT assay; format: cell-based, L02; in short: as §1
# [11] = target: Dual specificity mitogen-activated protein kinase kinase; MEK1/2 (Homo sapiens, UniProt P36507+Q02750); experiment: Inhibition of MEK1/2 (unknown origin); format: protein assay
# [12] = target: Mitogen-activated protein kinase 8 (Homo sapiens, UniProt P45983); experiment: Inhibition of N-terminal flag-tagged JNK1 (unknown origin) expressed in baculovirus expression system after 60 mins in presence of [gamma-32P]ATP by topcount scintillation method
# In short: (§2)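 Baculovirus-expressed N-terminal FLAG-tagged kinases in 25 mM HEPES pH 7.5, 10 mM Mg acetate, 1 mM DTT, 0.5 µM ATP plus [γ-³²P]ATP, 50 µL. p38α: 100 ng enzyme, MBP substrate. JNK1: 10 ng enzyme, 1 µg c-Jun. Compound and enzyme preincubated 5 min, ATP started the reaction, 60 min at 30 °C. Stopped with 10% TCA, filtered, washed with 3% phosphoric acid, counted by TopCount.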
# [13] = target: Mitogen-activated protein kinase 14 (Homo sapiens, UniProt Q16539); experiment: Inhibition of N-terminal flag-tagged p38alpha (unknown origin) expressed in baculovirus expression system using MBP as substrate preincubated for 5 mins followed by substrate addition measured after 60 mins in presence of [gamma-32P]ATP by topcount scintillation method; in short: as §2
# [14] = tested on: A-375; experiment: Antitumor activity against human A375 cells xenografted in nude mouse assessed as tumor weight at 5 mg/kg, ip administered every second day for 14 days and measured on day 15; format: functional
# In short: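 A375 cells, 3 × 10⁶ in 0.1 mL cold PBS, injected subcutaneously into right flank of nude mice. Treatment began when tumors reached ~100 mm³; mice randomized, 5 per group. Compound suspended in olive oil, given intraperitoneally every second day for 14 days. Body weight recorded every two days; tumors excised and weighed on day 15.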
# [15] = tested on: Mus musculus; experiment: Toxicity in nude mouse xenografted with human A375 cells assessed as body weight loss at 5 mg/kg, ip administered every second day for 14 days and measured every 2 days; format: organism-based; settings: in vivo
# In short: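 Nude mice bearing subcutaneous right-flank A375 xenografts (3×10⁶ cells in cold PBS) were randomized into groups of 5 at about 100 mm³. Compounds were suspended in olive oil and given intraperitoneally every second day for 14 days. Body weight was recorded every two days.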
# [16] = tested on: Serine/threonine-protein kinase B-raf (Homo sapiens), P15056 [V600E]; experiment: Inhibition of BRAF V600E mutant in human A375 cells assessed as decrease in MEK1/2 phosphorylation up to 0.3 uM after 30 mins by Western blot analysis; format: cell-based
# Chain of Serine/threonine-protein kinase B-raf (Homo sapiens), P15056 [V600E] (P15056 whole entry V600E): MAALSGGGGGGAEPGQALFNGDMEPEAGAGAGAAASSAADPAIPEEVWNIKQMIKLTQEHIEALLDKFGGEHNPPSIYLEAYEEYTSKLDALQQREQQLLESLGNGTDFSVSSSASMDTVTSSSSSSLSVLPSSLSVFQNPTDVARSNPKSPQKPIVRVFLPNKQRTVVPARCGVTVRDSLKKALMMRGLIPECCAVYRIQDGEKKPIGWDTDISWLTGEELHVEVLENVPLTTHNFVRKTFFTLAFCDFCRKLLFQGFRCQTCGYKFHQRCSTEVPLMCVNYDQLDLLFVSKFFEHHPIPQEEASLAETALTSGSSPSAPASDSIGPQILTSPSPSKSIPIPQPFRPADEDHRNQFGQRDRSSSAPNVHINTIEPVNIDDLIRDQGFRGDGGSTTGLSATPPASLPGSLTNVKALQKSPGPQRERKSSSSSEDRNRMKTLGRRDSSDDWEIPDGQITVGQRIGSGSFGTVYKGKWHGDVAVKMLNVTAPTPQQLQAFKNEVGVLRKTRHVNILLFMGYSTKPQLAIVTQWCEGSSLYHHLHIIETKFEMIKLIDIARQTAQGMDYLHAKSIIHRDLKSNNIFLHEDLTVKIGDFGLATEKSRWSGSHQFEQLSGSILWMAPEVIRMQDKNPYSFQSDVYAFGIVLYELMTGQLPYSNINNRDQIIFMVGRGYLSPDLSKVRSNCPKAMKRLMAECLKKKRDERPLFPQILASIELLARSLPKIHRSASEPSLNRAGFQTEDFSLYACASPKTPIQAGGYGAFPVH
# Chain of Serine/threonine-protein kinase B-raf (Homo sapiens, UniProt P15056) (P15056 whole entry): as the sequence (P15056 whole entry V600E) above, with E600V counted along it
# Chain of Serine/threonine-protein kinase B-raf (Mus musculus, UniProt P28028, V600E) (P28028 whole entry, looked up, stated change not applied): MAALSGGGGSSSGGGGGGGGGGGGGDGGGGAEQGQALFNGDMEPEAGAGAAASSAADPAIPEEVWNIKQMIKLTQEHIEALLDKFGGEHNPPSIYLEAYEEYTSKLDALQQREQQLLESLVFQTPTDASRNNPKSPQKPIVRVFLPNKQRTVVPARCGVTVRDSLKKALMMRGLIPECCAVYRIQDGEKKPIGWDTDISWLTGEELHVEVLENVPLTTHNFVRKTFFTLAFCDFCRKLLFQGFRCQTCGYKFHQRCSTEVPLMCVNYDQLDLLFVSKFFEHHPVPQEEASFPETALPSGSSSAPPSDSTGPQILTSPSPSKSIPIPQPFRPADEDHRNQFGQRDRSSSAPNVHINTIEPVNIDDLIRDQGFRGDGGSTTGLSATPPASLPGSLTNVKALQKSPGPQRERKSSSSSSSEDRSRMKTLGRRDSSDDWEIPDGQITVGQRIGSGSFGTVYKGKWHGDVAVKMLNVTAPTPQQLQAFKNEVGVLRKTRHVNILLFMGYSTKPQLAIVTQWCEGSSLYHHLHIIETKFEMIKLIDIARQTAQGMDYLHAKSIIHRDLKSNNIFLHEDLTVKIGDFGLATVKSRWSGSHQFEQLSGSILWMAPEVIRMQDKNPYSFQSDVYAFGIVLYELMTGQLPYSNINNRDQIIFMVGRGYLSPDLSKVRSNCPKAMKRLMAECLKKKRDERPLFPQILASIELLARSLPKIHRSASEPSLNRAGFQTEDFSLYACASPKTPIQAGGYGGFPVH
# Chain of RAF proto-oncogene serine/threonine-protein kinase (P04049 whole entry Y340D/Y341D, the tested form may be a part): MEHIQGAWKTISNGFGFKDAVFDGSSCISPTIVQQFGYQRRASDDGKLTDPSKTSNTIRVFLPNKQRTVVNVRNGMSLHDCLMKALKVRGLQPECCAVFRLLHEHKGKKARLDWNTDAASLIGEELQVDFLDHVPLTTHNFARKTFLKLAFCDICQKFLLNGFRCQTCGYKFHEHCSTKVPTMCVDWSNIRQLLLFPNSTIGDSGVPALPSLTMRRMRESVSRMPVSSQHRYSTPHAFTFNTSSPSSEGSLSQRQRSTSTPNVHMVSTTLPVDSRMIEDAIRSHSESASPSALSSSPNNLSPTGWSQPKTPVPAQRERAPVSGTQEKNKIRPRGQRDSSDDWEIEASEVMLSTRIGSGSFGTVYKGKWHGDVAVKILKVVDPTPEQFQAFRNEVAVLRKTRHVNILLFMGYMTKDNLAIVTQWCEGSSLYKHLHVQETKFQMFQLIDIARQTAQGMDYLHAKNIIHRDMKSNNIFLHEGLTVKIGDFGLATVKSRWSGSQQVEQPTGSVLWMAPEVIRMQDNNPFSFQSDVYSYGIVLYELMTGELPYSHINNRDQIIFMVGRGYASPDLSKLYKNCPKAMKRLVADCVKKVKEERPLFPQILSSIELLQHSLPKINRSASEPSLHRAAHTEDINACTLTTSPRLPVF
# Chain of Mitogen-activated protein kinase 14 (Q16539 whole entry): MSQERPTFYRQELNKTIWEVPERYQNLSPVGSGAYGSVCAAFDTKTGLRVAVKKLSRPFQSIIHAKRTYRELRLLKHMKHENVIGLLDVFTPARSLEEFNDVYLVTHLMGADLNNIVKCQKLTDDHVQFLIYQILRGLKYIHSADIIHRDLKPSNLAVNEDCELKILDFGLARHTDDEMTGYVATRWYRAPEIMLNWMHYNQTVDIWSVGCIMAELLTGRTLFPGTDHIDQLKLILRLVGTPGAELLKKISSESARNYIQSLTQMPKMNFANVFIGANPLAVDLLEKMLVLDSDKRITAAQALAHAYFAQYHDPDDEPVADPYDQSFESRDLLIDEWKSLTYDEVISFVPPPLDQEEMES
# Chain of Mitogen-activated protein kinase 8 (P45983 whole entry): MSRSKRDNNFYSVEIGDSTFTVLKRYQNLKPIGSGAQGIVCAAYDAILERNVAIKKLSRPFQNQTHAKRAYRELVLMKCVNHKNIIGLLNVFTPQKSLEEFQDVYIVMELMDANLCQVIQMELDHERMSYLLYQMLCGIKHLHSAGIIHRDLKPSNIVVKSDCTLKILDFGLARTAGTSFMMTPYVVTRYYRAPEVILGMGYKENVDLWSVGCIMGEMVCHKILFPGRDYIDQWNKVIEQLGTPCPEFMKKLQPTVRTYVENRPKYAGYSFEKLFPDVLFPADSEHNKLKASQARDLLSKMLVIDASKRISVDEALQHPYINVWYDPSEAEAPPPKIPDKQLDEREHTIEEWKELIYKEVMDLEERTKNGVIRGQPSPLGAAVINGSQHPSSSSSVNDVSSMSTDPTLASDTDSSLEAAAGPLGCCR
Structure (SMILES),IC50 [1] [µM],IC50 [2] [µM],GI50 [3] [µM],GI50 [6] [µM],GI50 [7] [µM],GI50 [4] [µM],GI50 [5] [µM],IC50 [8] [µM],GI50 at 48 h [9] [µM],GI50 at 48 h [10] [µM],IC50 [11] [µM],IC50 [12] [µM],IC50 [13] [µM],Activity [14] [g],Activity [15],inhibition [16]
O=[N+]([O-])c1ccc(C2=NN(C(=S)Nc3ccccc3)C(c3ccc4c(c3)OCCO4)C2)cc1 (stereo not given),57.2,> 200,78.1,153,> 200,105,> 200,,,,,,,,,
S=C(Nc1ccccc1)N1N=C(c2ccc(Br)cc2)CC1c1ccc2c(c1)OCCO2 (stereo not given),0.05,18.7,0.47,2.58,32.1,0.87,37.5,17.6,152,188,188,93.6,> 200,,,
S=C(Nc1ccccc1)N1N=C(c2ccccc2Br)CC1c1ccc2c(c1)OCCO2 (stereo not given),> 200,124,> 200,> 200,195,> 200,> 200,,,,,,,,,
S=C(Nc1ccccc1)N1N=C(c2ccc(Cl)cc2)CC1c1ccc2c(c1)OCCO2 (stereo not given),135,> 200,195,187,> 200,> 200,> 200,,,,,,,,,
S=C(Nc1ccccc1)N1N=C(c2cccc(Cl)c2)CC1c1ccc2c(c1)OCCO2 (stereo not given),> 200,95.9,> 200,> 200,138,> 200,153,,,,,,,,,
S=C(Nc1ccccc1)N1N=C(c2ccc(OCc3ccccc3)cc2)CC1c1ccc2c(c1)OCCO2 (stereo not given),0.01,5.23,0.35,0.86,8.53,0.42,8.23,3.15,175,> 200,176,88.9,> 200,,,Active
Cc1ccc(C2=NN(C(=S)Nc3ccccc3)C(c3ccc4c(c3)OCCO4)C2)cc1C (stereo not given),38.9,48.9,61.3,133,144,70.5,148,,,,,,,,,
CSc1ccc(C2=NN(C(=S)Nc3ccccc3)C(c3ccc4c(c3)OCCO4)C2)cc1 (stereo not given),84.3,156,159,> 200,193,197,187,,,,,,,,,
S=C(Nc1ccccc1)N1N=C(c2cccs2)CC1c1ccc2c(c1)OCCO2 (stereo not given),78.3,5.21,121,188,8.19,154,7.96,,,,,,,,,

# Continued by falling GI50 [3], values first:
IC50 [1] [µM],IC50 [2] [µM],GI50 [3] [µM],GI50 [6] [µM],GI50 [7] [µM],Structure (SMILES),GI50 [4] [µM],GI50 [5] [µM],IC50 [8] [µM],GI50 at 48 h [9] [µM],GI50 at 48 h [10] [µM],IC50 [11] [µM],IC50 [12] [µM],IC50 [13] [µM],Activity [14] [g],Activity [15],inhibition [16]
29.5,35.6,43.5,97.5,112,FC(F)(F)c1ccc(C2=NN(C(=S)Nc3ccccc3)C(c3ccc4c(c3)OCCO4)C2)cc1 (stereo not given),52.4,123,,,,,,,,,
30.6,39.3,41.9,95.3,125,S=C(Nc1ccccc1)N1N=C(c2ccc(Cl)c(Cl)c2)CC1c1ccc2c(c1)OCCO2 (stereo not given),58.7,122,,,,,,,,,
12.1,> 200,20.3,30.5,> 200,COc1ccccc1C1=NN(C(=S)Nc2ccccc2)C(c2ccc3c(c2)OCCO3)C1 (stereo not given),25.8,> 200,,,,,,,,,
11.1,23.1,15.7,37.6,61.2,Fc1ccc(C2=NN(C(=S)Nc3ccccc3)C(c3ccc4c(c3)OCCO4)C2)cc1 (stereo not given),22.5,65.3,,,,,,,,,
4.28,> 200,6.32,19.5,> 200,Cc1ccc(C2=NN(C(=S)Nc3ccccc3)C(c3ccc4c(c3)OCCO4)C2)cc1 (stereo not given),10.3,> 200,,,,,,,,,
0.82,21.3,1.85,6.63,57.6,S=C(Nc1ccccc1)N1N=C(c2ccccc2)CC1c1ccc2c(c1)OCCO2 (stereo not given),3.18,58.5,,,,,,,,,
,,0.95,1.88,25.2,CCCS(=O)(=O)Nc1ccc(F)c(C(=O)c2c[nH]c3ncc(-c4ccc(Cl)cc4)cc23)c1F [VEMURAFENIB],0.21,20.8,,,,,,,0.41,Non-Toxic,
